Experimental data from different studies.
Protocols differ between the studies behind these lines.
Target: Casein kinase I isoform gamma-1 (CSNK1G1, Homo sapiens, UniProt Q9HCP0)

SMILES | test | setting | quantity | value
Cc1cnc(NC2CCOCC2)nc1-n1cnc(C(=O)NC(CN)c2cc(F)cc(Cl)c2)c1 (centres unmarked) | enzyme activity, inhibitor, radiometric | 1 µM | remaining activity | 66%
CS(=O)(=O)N1CCCC(NC(=O)[C@H](CCC2CCCCC2)NC(=O)c2ccc(CNC(=O)c3cnc4ccccn34)cc2)C1 (some centres unmarked) | cell-free assay, competition with immobilised ligand | 0.1 µM | remaining binding | 100%
CNC(=O)c1cc(Oc2ccc(NC(=O)Nc3ccc(Cl)c(C(F)(F)F)c3)cc2)ccn1 | enzyme activity, inhibitor | 10 µM | inhibition | -13%
COc1cc2ncnc(Nc3ccc(Oc4ccccc4)c(C)c3C)c2cc1OC | enzyme activity, inhibitor | 1 µM | inhibition | 0%
O=C(Nc1cnn(-c2csc(C(=O)NC3COC3)c2)c1)Nc1ccccc1Cl | enzyme activity, inhibitor | 5 µM | remaining activity | 99%
Cn1nc(C(F)(F)F)cc1-c1cnc(N2CCc3cc(S(=O)(=O)Nc4c(F)cc(Cl)cc4F)cc(N4CCCC4=O)c32)nc1 | cell-free assay, competition with immobilised ligand | 1 µM | remaining binding | 100%
CN1CC(Oc2cnc(C#N)cc2-c2ccn3nc(NC(=O)C4CC4)cc3c2)C1 | enzyme activity, inhibitor | 1 µM | inhibition | -3%
C=CC(=O)Nc1cc(Nc2nccc(Nc3cc(Cl)c(F)cc3C(C)(C)O)n2)c(OC)cc1N1CC[C@@H](N(C)C)C1 | enzyme activity, inhibitor | 1 µM | inhibition | 15%
CC(C)c1ccc(NC(=O)c2cccs2)c(-c2nc3ccccc3[nH]c2=O)c1 | enzyme activity, inhibitor | 1 µM | activity vs control | 102%
O=C(O)[C@H]1[C@H](Cn2nnc3ccccc3c2=O)CC[C@@H]1C(=O)c1ccc(OCCC2CCOCC2)cc1 | cell-free assay, competition with immobilised ligand | 1 µM | remaining binding | 94%
Cc1ccc(NC(=O)c2ccc(C)c(C(F)(F)F)c2)cc1C#Cc1nn(C2CCC(O)CC2)c2ncnc(N)c12 (centres unmarked) | cell-free assay | 10 µM | remaining signal | 83%
CC(C)(C)c1nc2c(s1)c1nc(N)ncc1c1ccc(NS(=O)(=O)c3c(F)cccc3F)c(F)c12 | enzyme activity, inhibitor, radiometric | 1 µM | remaining activity | 63%
Cc1nc(N2CC[C@@H](O)C2)ncc1-c1cc(C(F)(F)F)cc2[nH]ncc12 | cell-free assay, competition with immobilised ligand | 1 µM | remaining binding | 78%
O=C1NC(=O)c2cc(Nc3ccc(F)cc3)c(Nc3ccc(F)cc3)cc21 | cell-free assay | 0.5 µM | remaining signal | 96.3%
Cc1ccc(Nc2nccc(N(C)c3ccc4c(C)n(C)nc4c3)n2)cc1S(N)(=O)=O | enzyme activity, inhibitor | 0.3 µM | inhibition | -27%
COc1cc2c(Nc3ccc(Br)cc3F)ncnc2cc1OCC1CCN(C)CC1 | cell-free assay | 0.5 µM | remaining signal | 100%
CC(C)(O)c1cncc(-c2nc3ccc(F)cc3n2C2CC2)c1 | cell-free assay, competition with immobilised ligand | 1 µM | remaining binding | 100%
C[C@@H]1CCN(C(=O)CC#N)C[C@@H]1N(C)c1ncnc2[nH]ccc12 | cell-free assay, inhibitor | 0.5 µM | remaining signal | 101%
CS(=O)(=O)N1CCCC(NC(=O)[C@H](CCC2CCCCC2)NC(=O)c2ccc(CNc3ncnc4c3nnn4-c3ccccc3)cc2)C1 (some centres unmarked) | cell-free assay, competition with immobilised ligand | 0.1 µM | remaining binding | 100%
CCCS(=O)(=O)Nc1ccc(F)c(C(=O)c2c[nH]c3ncc(-c4ccc(Cl)cc4)cc23)c1F | enzyme activity, inhibitor | 1 µM | inhibition | < 10%
